The test system of assay [1] is Vaccinia virus. Put plainly: Antiviral activity against Vaccinia virus. Format: functional, Orthopoxvirus vaccinia. Also on record: unit not given here. Summed up:
(§1)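 Disk-diffusion gradient assay. BSC1 (M199) or Vero (RPMI) monolayers with 10% inactivated calf serum are infected to give confluent plaques. They are overlaid with Eagle's/1% agar/5% calf serum. A 5-mm paper disk soaked in compound (5 mg/mL in DMSO) is placed centrally, then 3–4 days at 37 °C, fix and stain. Diameter of the destroyed central zone = toxicity. Plaque-free diameter minus toxic diameter = antiviral activity.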

Assay [2] concerns Semliki Forest virus. Put plainly: Antiviral activity against forest virus. It counts as functional. The essentials:
as §1

Assay [3] deals with Human alphaherpesvirus 1. Put plainly: Antiviral activity against HSV-1 (Herpes simplex virus). It counts as functional. The essentials: as §1
Assay [4] relates to Vero. The experiment in a line: Cytotoxicity against BSCL and Vero cells. It counts as functional, Chlorocebus sabaeus. The essentials:
as §1

Assay [5] concerns Human alphaherpesvirus 1. Put plainly: Growth inhibition against HSV-1 virus in BSCL cells at the dose of 0.8 ug/mL and 22h time of treatment. Format: functional. As to conditions: Human alphaherpesvirus 1, BSCL. Summed up: (§2)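 HSV-1 grown 22 h in BSC1 cells in the presence of compound after infection at 1 pfu/cell (1 h, 37 °C, wash, medium with 2% calf serum). Virus yield is titred by plaque assay on agar overlay: 4 days at 37 °C, crystal violet stain, plaque count. Reported as % inhibition of virus growth.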

Assay [6] has as its system BSC-1. The experiment in a line: Inhibition of cellular DNA synthesis in BSCL cells at the dose of 0.8 ug/mL. It counts as functional, Cercopithecidae. The conditions noted are these: Chlorocebus aethiops. The essentials:
(§3)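 HSV-1-infected BSC1 cells labelled with [3H]thymidine (2 μCi/mL) from 3 h post-infection and harvested at 22 h. Lysed with 1% SDS and 0.3 mg/mL Pronase for 5 h at 37 °C. DNA banded on CsCl gradient (pH 8.0, 35000 rpm, 20 °C, 48 h). TCA-precipitable radioactivity in viral and cellular DNA peaks is summed and expressed as % of infected untreated culture.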

For assay [7], the system named is Human alphaherpesvirus 1. Put plainly: Inhibition of viral DNA synthesis in HSV-1 virus at the dose of 0.8 ug/mL. Format: functional. The essentials: as §3
The test system of assay [8] is Human alphaherpesvirus 1. Put plainly: Growth inhibition against HSV-1 virus in BSCL cells at the dose of 1.4 ug/mL and 22h time of treatment. Format: functional. The conditions noted are these: Human alphaherpesvirus 1, BSCL. The essentials:
as §2

The test system of assay [9] is BSC-1. Put plainly: Inhibition of cellular DNA synthesis in BSCL cells at the dose of 1.4 ug/mL. Format: functional, Cercopithecidae. The conditions noted are these: Chlorocebus aethiops. Summed up:
as §3

Assay [10] has as its system Human alphaherpesvirus 1. Put plainly: Inhibition of viral DNA synthesis in HSV-1 virus at the dose of 1.4 ug/mL. Format: functional. The essentials:
as §3

For assay [11], the system named is BSC-1. Put plainly: Inhibition of cellular DNA synthesis in BSCL cells at the dose of 17.0 ug/mL. It counts as functional, Cercopithecidae. As to conditions: Chlorocebus aethiops. Summed up:
as §3

Assay [12] concerns Human alphaherpesvirus 1. The experiment in a line: Growth inhibition against HSV-1 virus in BSCL cells at the dose of 17.0 ug/mL and 22h time of treatment. Format: functional. As to conditions: Human alphaherpesvirus 1, BSCL. The essentials: as §2
Assay [13] has as its system Human alphaherpesvirus 1. Put plainly: Inhibition of viral DNA synthesis in HSV-1 virus at the dose of 17.0 ug/mL. It counts as functional. The essentials:
as §3

For the compound `CC(=O)OCC(OC(C)=O)C(OC(C)=O)C(C=C(C(C)=O)C(C)=O)OC(C)=O` (stereo unspecified), the values for the Antiviral activity in assay [1], in [2] and in assay [3] were 0, 0 mm and 11 mm, respectively. For the same compound, in assay [4], the Cytotoxicity is listed as 13 mm.
Take `CC(=O)/C(=C\[C@@H]1O[C@H](c2ccccc2)O[C@H](CC(=O)Oc2ccccc2)[C@H]1C(=O)Oc1ccccc1)C(=O)Nc1ccccc1`: the Antiviral activity is on record as 9 in assay [1], 0 mm in [2] and 2 mm in assay [3]. The compound also registered a Cytotoxicity in assay [4] of 4 mm.
For `O=c1[nH]c(=O)n([C@H]2C[C@H](O)[C@@H](CO)O2)cc1I` [IDOXURIDINE], the values for the inhibition at 0.8 µg/mL in assay [5], in [6] and in [7] were 71.3%, 21.5% and 31.1%, respectively.
On to `Nc1ccn([C@@H]2O[C@H](CO)[C@@H](O)[C@@H]2O)c(=O)n1` [CYTARABINE], for which the inhibition at 1.4 µg/mL stood at 93.6% in [8], 38.3% in assay [9] and 0% in assay [10].
Turning to `O=C[C@@H]1O[C@H](c2ccccc2)O[C@@H]2CO[C@@H](c3ccccc3)O[C@@H]12`, the Antiviral activity is 12 in assay [1], 6 mm in assay [2] and 8 mm in assay [3]. The Cytotoxicity in assay [4] is 8 mm.
Consider `CC(=O)OCC(OC(C)=O)C(OC(C)=O)C(OC(C)=O)C(C=C(C(C)=O)C(C)=O)OC(C)=O` (stereo unspecified), for which the Antiviral activity in assay [1] is 3; in [2] it was 0 mm; in assay [3] it was 1 mm. In addition, in assay [4], the Cytotoxicity stood at 8 mm.
For `CC(=O)/C(=C\[C@@H]1O[C@H](c2ccccc2)O[C@@H]2CO[C@@H](c3ccccc3)O[C@@H]12)C(=O)c1ccccc1`, in that order: 8, 0 mm, 12 mm and 14 mm.
As for `CC(=O)C(=C[C@@H]1O[C@H](c2ccccc2)O[C@@H]2CO[C@@H](c3ccccc3)O[C@@H]12)C(C)=O`, the results for the inhibition at 17 µg/mL in assay [11], in assay [12] and in [13] were 80.7%, 95.5% and 50.9%, respectively. Besides, the Antiviral activity in [1] is listed as 5; in assay [2], 0 mm; in assay [3], 11 mm. This compound also showed a Cytotoxicity in assay [4] of 10 mm.
As for `O=C1OCC/C1=C\[C@@H]1O[C@H](c2ccccc2)O[C@@H]2CO[C@@H](c3ccccc3)O[C@@H]12`, the Antiviral activity in assay [1] is reported as 14; in assay [2] it was 0 mm; in assay [3] it was 0 mm. In assay [4], this compound had a Cytotoxicity of 3 mm.
As for `CC(=O)OC(C=C(C(C)=O)C(C)=O)C(OC(=O)c1ccccc1)C(COC(=O)c1ccccc1)OC(C)=O` (stereo unspecified), the Antiviral activity is reported as 6 in assay [1], 4 mm in assay [2] and 4 mm in [3]. Moreover, in [4], the Cytotoxicity is reported as 2 mm.

For orientation: inhibition means how much of the control response was suppressed.

The values above are taken from ChEMBL document CHEMBL1122461, “Antiviral compounds. 1. Structure-activity relationship of some antiviral enediones derived from aldehydo sugars” (1983).
